# Bioassay records deposited in PubChem BioAssay by several laboratories.
# This is a sample that favours compounds with a hit; in the whole collection about 5.4% have one here.
# Cav3 T inh: human Cav3.2 channel inhibition, primary screen; Cav3.2-expressing cells, Fluo-4 calcium fluorescence FDSS; stronger effect = lower value; B-score at 10 µM; hit rate 4% among 100,000; AID 449739;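 active = single-dose well whose peak fluorescence ratio is a statistical outlier from its plate by either plate-standardised score or position-corrected B-score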
# Rev-RRE block: HIV Rev-RRE protein-RNA interaction inhibition; P05866; Rev peptide-RRE RNA binding, FRET; inhibition, % at 8 µM; hit rate 0.79% among 97,000; AID 704;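 active = inhibition above the screen-wide mean plus 3 SD, cut at about 35% in these data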;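 also: 0% = median DMSO wells and 100% = median Neomycin B control wells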
#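 Assay system: labelled RRE RNA duplex and labelled Rev peptide / Medium: HEPES pH 7.5 salt buffer with EDTA / Reagent: labelled Rev peptide / Schedule: 5 + 15 min at 25 °C / Signal: FRET, excitation 480 nm, emission 540 nm donor and 671 nm acceptor / Benchmarks: DMSO and neomycin B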
# DAT uptake mod: changed human dopamine transporter uptake under cocaine IC80 | B-score at 10 µM | hit rate 1.3% among 110,000 | LLC-PK1 hDAT cells, [14C]-dopamine uptake with cocaine IC80; actives deviate in either direction;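 active = Z score or B-score, a plate-position-corrected score, falls beyond the plate's 99.7% confidence bounds, in either direction; inactive = both scores lie inside the 99.7% bounds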;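 also: scored against the spread of the other compound wells on the same plate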
# EphB4 ephrin blk: blocks human EphB4 binding to ephrin-B2. P54760. EphB4 LBD / TNYL-RAW-Alexa532 peptide, fluorescence polarization. inhibition, % at 7 µM. hit rate 0.15% among 97,000. AID 720;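 active = inhibition above the screen-wide mean inhibition plus 3 SD, cut at about 15% in these data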;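 also: 0% = DMSO wells and 100% = excess unlabeled TNYL-RAW peptide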
# Target sequence (P54760 whole entry, looked up, the tested form may be a part): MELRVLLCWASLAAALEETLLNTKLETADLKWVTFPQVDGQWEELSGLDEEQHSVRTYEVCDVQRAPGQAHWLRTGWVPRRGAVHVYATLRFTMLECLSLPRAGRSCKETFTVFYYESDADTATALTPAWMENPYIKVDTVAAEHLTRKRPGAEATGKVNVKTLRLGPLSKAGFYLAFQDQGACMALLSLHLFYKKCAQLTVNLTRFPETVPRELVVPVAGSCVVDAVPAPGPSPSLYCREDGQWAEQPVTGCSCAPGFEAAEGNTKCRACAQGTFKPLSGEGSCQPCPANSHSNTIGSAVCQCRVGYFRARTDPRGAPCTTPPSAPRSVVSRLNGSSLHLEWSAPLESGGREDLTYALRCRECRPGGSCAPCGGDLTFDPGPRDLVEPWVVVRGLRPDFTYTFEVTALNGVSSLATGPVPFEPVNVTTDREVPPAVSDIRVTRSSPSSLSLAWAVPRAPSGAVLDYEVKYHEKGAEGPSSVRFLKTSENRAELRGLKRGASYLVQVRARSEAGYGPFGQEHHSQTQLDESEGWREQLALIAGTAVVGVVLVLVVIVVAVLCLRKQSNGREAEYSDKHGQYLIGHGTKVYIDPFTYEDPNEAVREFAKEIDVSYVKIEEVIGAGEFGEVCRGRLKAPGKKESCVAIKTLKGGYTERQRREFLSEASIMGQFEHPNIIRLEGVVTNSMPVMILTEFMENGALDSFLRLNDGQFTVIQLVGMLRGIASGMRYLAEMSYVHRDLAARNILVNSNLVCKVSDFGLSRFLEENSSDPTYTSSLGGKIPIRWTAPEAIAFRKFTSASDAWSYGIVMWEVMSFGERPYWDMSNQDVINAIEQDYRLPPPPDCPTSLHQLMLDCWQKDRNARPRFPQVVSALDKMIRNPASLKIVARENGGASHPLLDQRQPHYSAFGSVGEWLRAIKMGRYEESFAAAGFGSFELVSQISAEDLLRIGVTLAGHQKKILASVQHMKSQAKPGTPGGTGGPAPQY
# * hit, by the source's call; / = no result shown; [ ] = dose if it differs, or a comment.
SMILES,Cav3 T inh,Rev-RRE block,DAT uptake mod,EphB4 ephrin blk
COc1ccc(CSCC(=O)N/N=C/c2ccc(OCC(=O)NCc3ccco3)cc2)cc1,0.971,6.7,0.744,4.9
Cc1cc(C(=O)CN2C(=O)NC3(CCCc4ccccc43)C2=O)c(C)n1Cc1cccs1 (stereo unspecified),-7.44*,3.4,0.119,-8.2
COc1ccc(Nc2oc(COc3ccc(Cl)cc3)nc2C#N)cc1,-0.843,14.9,-0.0476,-4.7
COc1ccc(NC(=O)C(=O)N/N=C/c2cc(C)n(-c3cccc(Cl)c3Cl)c2C)c(OC)c1,-3.26,2.4,0.576,5.1
CCN(CC)S(=O)(=O)c1ccc(Cc2ncc(C(F)(F)F)cc2Cl)s1,-3.68*,9.6,0.881,8.0
COC(=O)c1ccc(CSc2nc3ccccc3c(=O)n2Cc2ccco2)o1,-2.49,4.2,-0.0834,-6.8
Cc1cc(=O)[nH]c(-n2[nH]c(C)cc2=O)n1,1.08,9.9,-0.14,13.5
COC(=O)c1ccccc1NC(=O)CN(CCc1ccccc1)S(C)(=O)=O,-0.844,12.4,-0.221,-3.0
CN(c1ccc(OCC(=O)N2CCCCC2)cc1)S(=O)(=O)c1cccs1,0.922,/,3.02*,/
COc1cc([N+](=O)[O-])ccc1N/C=C/C(=O)c1cccs1,-0.817,77.2*,0.37,1.6
CCN(CC)c1ccc(C=Nc2ccc(N(C)C)cc2)c(O)c1,-1.02,81.3*[fluorescence artefact?],0.609,2.4
N#Cc1c(N)nc2c3c(sc(=N)c2c1N)NC(=O)CC3c1ccccc1 (stereo unspecified),-0.299,48.8*,0.0904,-2.4
CC(C)(c1ccccc1)c1ccc(OCCn2cnc3ccccc3c2=O)cc1,-6.55*,1.9,0.0503,-6.3
C=CCn1c(SCC(=O)NCCCC)nc2scc(-c3ccco3)c2c1=O,-2.74*,12.0,0.135,-0.1
Cc1nn(-c2ccccc2)c2[nH]c(=O)c(CNCc3ccc4c(c3)OCO4)cc12,1.72,3.6,0.731,-6.8
N=c1c(C(=O)NCc2ccc(F)cc2)cc2c(=O)n3ccccc3nc2n1Cc1cccnc1,-0.458,36.9*,0.47,-8.6
CCCCCCCCc1nnc(NC(=O)c2ccco2)s1,-2.35,6.0,-0.252,2.6
Cc1cc(SCC(=O)c2cc3ccccc3o2)nc2ccccc12,0.145,45.9*,0.129,-1.8
O=S(=O)(Nc1nc2ccccc2nc1Nc1ccc2c(c1)OCCO2)c1cccs1,-3.76*,/,-0.282,/
O=S(=O)(c1ccc(Cl)cc1)n1nnc2ccccc21,0.613,2.1,/,-2.0
Cc1c(C(=O)OC(C)CCN(C)C)oc2ccccc12 (stereo unspecified),-0.269,141.3*[fluorescence artefact?],-0.468,-0.5
Cc1ccc(C)c(S(=O)(=O)Nc2ccc3scnc3c2)c1,-4.57*,5.1,2,2.0
Cc1ccccc1OCC(=O)Nc1ccc(N2CCN(S(C)(=O)=O)CC2)cc1,-0.699,0.0,-8.1*,6.7
CC(=O)NC(c1cccc([N+](=O)[O-])c1)c1c(OC(C)=O)ccc2ccccc12 (stereo unspecified),-0.449,-1.1,-0.716,-6.5
CCOC(=O)c1sc(C)c(C(=O)NC2CCCCC2)c1N,-0.215,-6.0,-2.75*,-6.3
SMILES,Cav3 T inh,Rev-RRE block,DAT uptake mod,EphB4 ephrin blk
Cc1onc(-c2ccccc2Cl)c1C(=O)Nc1ccc2c(c1)OCO2,-0.168,3.3,-0.168,-14.9
Cc1ccc(S(=O)(=O)NC(CC(C)C)C(=O)NCc2ccco2)cc1 (stereo unspecified),0.993,5.2,0.201,8.3
CCCOc1cc(C)c(S(=O)(=O)n2ccc(C)n2)cc1C,-3.82*,15.1,0.109,-3.1
O=c1c(Cc2ccc(F)cc2)c(O)ccn1Cc1cccc(Cl)c1,-0.892,3.3,-1.06,1.4
Cc1sccc1C1C(C#N)=C(N)SC(N)=C1C#N,/,74.6*,/,5.0
Cn1c2c(c(=O)n(C)c1=O)C(CC(=O)Nc1ccccc1)C(=O)N2 (stereo unspecified),0.0854,7.1,-7.95*,3.4
CCNc1nc(NC(C)C)nc(OCCOC(=O)Nc2ccccc2)n1,-1.68,4.1,3.64*,-1.1
COc1ccc(OC)c(-n2c(=S)[nH]c3cc(C(=O)NCCCN4CCCC4=O)ccc3c2=O)c1,/,0.6,/,5.6
O=C(CCS(=O)(=O)c1cccs1)N1CCCC1,-0.464,3.4,-0.718,-1.6
C#Cc1ccc([C@H]2C=C(C(=O)N3CCN(Cc4ccc5c(c4)OCO5)CC3)O[C@@H](OCC)[C@@H]2CCCO)cc1,-1.13,/,1.5,/
O=C(CSCc1ccccc1)N/N=C/c1ccccc1OCc1ccccc1,-2.54,11.1,1.76,-6.0
COc1ccc(CNC(=O)C2CC(c3cc(C(F)(F)F)cc(C(F)(F)F)c3)=NO2)cc1 (stereo unspecified),-0.0345,/,-0.748,/
O=c1cc(C(F)(F)F)nc(-n2[nH]c3c(c2=O)CCCC3)[nH]1,-1.02,66.7*,-0.759,-4.1
O=S(=O)(N/N=C1\CC(c2ccccc2)Oc2ccccc21)c1ccccc1 (stereo unspecified),-7.66*,-5.6,-0.439,-4.9
Cc1cccc(C(=O)N/N=C/c2ccc(OCC(=O)N3CCCCC3)cc2)c1,-0.317,-0.9,2.19*,1.6
O=C1c2cccnc2C(=O)N1Cc1ccccc1,-0.67,/,-1.04,/
COc1ccccc1N1CCN(C(=O)c2ccc3nc(-c4ccco4)c(-c4ccco4)nc3c2)CC1,-6.21*,-4.2,0.413,-6.1
Clc1ccc(Cn2ncc3c(NCc4ccco4)ncnc32)c(Cl)c1,-5.78*,11.6,0.157,2.7
CCCCn1c(NC(=O)c2ccccc2Cl)c(C#N)c2nc3ccccc3nc21,-8.77*,13.5,0.274,7.0
COC(C[C@@H]1O[C@@H]1[C@@H](O)COCc1ccccc1)OC,-2.93,/,0.913,/
N#Cc1ccc(NC(=O)Nc2ccc(Cl)cc2)cc1,-0.2,/,-1.44,/
Cc1ccc(C(C(=O)NC2CCCCC2)N2CCN(C(=O)c3ccco3)CC2)cc1 (stereo unspecified),0.517,-0.7,0.815,3.0
CN(C)C(CNS(=O)(=O)c1ccc(Cl)cc1)c1cccnc1 (stereo unspecified),0.0904,3.3,-0.628,2.4
COCCCNc1oc(COc2ccc(Cl)cc2Cl)nc1C#N,-5.59*,9.2,2.15*,-3.0
C=CC[C@]12CC=CC(=O)[C@@]1(O)O[C@H](c1ccc(OC)c(OC)c1)[C@H]2C,0.155,/,0.2,/
CC(C)(C)n1nnnc1C(c1ccc(C(F)(F)F)cc1)N(Cc1ccccc1)Cc1ccco1 (stereo unspecified),/,1.6,/,-1.5
CCN1C=CC2=C(C#N)C(N)C(C#N)(C#N)C(c3ccccc3C(F)(F)F)C2C1 (stereo unspecified),-2.93,58.5*,0.914,2.3
O=C(NCc1ccco1)c1cc2sccc2n1Cc1ccccc1,-5.61*,7.9,-0.965,-6.3
